Data as given in publication PMC7318623 (Chemmedchem, 2020).

Columns and labels:
[1] = system: K562‐resistant cells; assay: Induction of cell death by PI FACS analyses, without or with imatinib; type: cell-based; conditions: for cell death rate, compound in combination with imatinib: 10 μM compound + 1 μM imatinib
[2] = target: T1, PPARγ (Homo sapiens, UniProt P37231); assay: PPARγ luciferase transactivation assay; type: cell-based
T1 sequence (P37231 238-503 limits assumed): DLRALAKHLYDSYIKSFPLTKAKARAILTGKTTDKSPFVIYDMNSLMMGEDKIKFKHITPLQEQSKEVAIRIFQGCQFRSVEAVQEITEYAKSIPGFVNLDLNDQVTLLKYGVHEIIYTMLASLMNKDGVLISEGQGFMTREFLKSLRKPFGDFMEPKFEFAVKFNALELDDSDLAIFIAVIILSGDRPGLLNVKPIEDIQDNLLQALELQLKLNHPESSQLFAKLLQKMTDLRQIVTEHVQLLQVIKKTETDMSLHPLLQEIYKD

[3] = system: COS‐7 cells; assay: Modified MTT assay; type: cell-based, monkey; conditions: non-malignant COS-7 cells
In short: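 COS-7 cells seeded 2×10³ per well in triplicate, then 24 h in humidified 5% CO2/95% air at 37 °C before dosing. Test compound added at 20 μM alongside a DMSO vehicle control (DMSO ≤0.1% final) and incubated 72 h. Metabolic activity read by the EZ4U modified MTT (formazan) assay and expressed relative to vehicle control set at 100%. Mean + SD, ≥3 independent experiments, three replicates each.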

| Compound | cell death rate, compound in combination with imatinib ([1]; 72 h) | EC50 [2] | other results |
| --- | --- | --- | --- |
| CCCc1nc2ccccc2n1Cc1ccc(-c2ccccc2C(=O)OC)cc1 [2 b, Methyl 4′‐((2‐propyl‐1H‐benzo[d]imidazol‐1‐yl)methyl)‐[1,1′‐biphenyl]‐2‐carboxylate] | 80% | – | cell death rate, compound alone ([1]; 10 μM compound, 72 h, without imatinib): 21%; PPARγ activation at 20 μM ([2]; compound at 20 μM, relative to pioglitazone 10 μM = 100 %): about 36%; cytotoxicity per se (in words) [3]: did not exert cytotoxicity per se |
| O=C(O)c1ccccc1-c1ccc(Cn2c3ccccc3c3ccccc32)cc1 [3 a, 4′‐((9H‐Carbazol‐9‐yl)methyl)‐[1,1′‐biphenyl]‐2‐carboxylic acid] | – | 10.4 ± 3.9 µM | – |
| CCCc1nc2ccccc2n1Cc1ccc(-c2ccccc2C(=O)O)cc1 [3 b, 4′‐((2‐Propyl‐1H‐benzo[d]imidazol‐1‐yl)methyl)‐[1,1′‐biphenyl]‐2‐carboxylic acid] | 31% | 6.98 ± 1.06 µM | – |
| CCc1c(C)n(Cc2ccc(-c3ccccc3C(=O)O)cc2)c2ccccc12 [3 c, 4′‐((3‐Ethyl‐2‐methyl‐1H‐indol‐1‐yl)methyl)‐[1,1′‐biphenyl]‐2‐carboxylic acid] | – | 6.86 ± 1.58 µM | – |
| CCCc1nc2cc(Br)ccc2n1Cc1ccc(-c2ccccc2C(=O)OC)cc1 [5 b, Methyl 4′‐((5‐bromo‐2‐propyl‐1H‐benzo[d]imidazol‐1‐yl)methyl)‐[1,1′‐biphenyl]‐2‐carboxylate] | 31% | – | – |
| O=C(O)c1ccccc1-c1ccc(Cn2c3ccccc3c3cc(Br)ccc32)cc1 [6 a, 4′‐((3‐Bromo‐9H‐carbazol‐9‐yl)methyl)‐[1,1′‐biphenyl]‐2‐carboxylic acid] | – | 5.68 ± 1.07 µM | – |
| CCc1c(C)n(Cc2ccc(-c3ccccc3C(=O)O)cc2)c2ccc(Br)cc12 [6 c, 4′‐((5‐Bromo‐3‐ethyl‐2‐methyl‐1H‐indol‐1‐yl)methyl)‐[1,1′‐biphenyl]‐2‐carboxylic acid] | – | 9.52 ± 0.74 µM | – |
| CCCc1nc2ccc(Br)cc2n1Cc1ccc(-c2ccccc2C(=O)OC)cc1 [6‐Br‐CO2CH3, methyl 4′‐((6‐bromo‐2‐propyl‐1H‐benzo[d]imidazol‐1‐yl)methyl)‐[1,1′‐biphenyl]‐2‐carboxylate] | 63% | – | – |
| Cc1ccc(NC(=O)c2ccc(CN3CCN(C)CC3)cc2)cc1Nc1nccc(-c2cccnc2)n1 [imatinib, reference compound] | – | – | cell death, imatinib alone ([1]; 1 μM imatinib, K562-resistant (KD225) cells): 10–20% |
| CCCc1nc2c(C)cc(-c3nc4ccccc4n3C)cc2n1Cc1ccc(-c2ccccc2C(=O)O)cc1 [telmisartan, reference compound] | – | 4.78 ± 0.79 µM | – |
